Four compounds from PubChem BioAssay AID2516 (University of Pittsburgh Molecular Library Screening Center, 2010) can be followed below.

The structures appear in SMILES notation. The list shows a part of the results. Values without a mark were called inactive.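 Rule for the calls: active = at least 50% inhibition in the glucose-6-phosphate dehydrogenase coupled counterscreen; inconclusive = no clear call, values can overlap the other calls; inactive = inhibition below 50%.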

For this test, the system named is glucose-6-phosphate dehydrogenase [Leuconostoc mesenteroides]. The test is described as follows: Leuconostoc G6PDH inhibition, confirmation, counter-screen for TbHK1 inhibitor project, biochemical, DPI cherry-picked compounds, single concentration (AID 2516). The conditions noted are these: purified G6PDH, NADH absorbance, 1 h; at 10 µM; stronger effect = higher value. The method in brief: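 Assay system: purified G6PDH enzyme / Quantity: G6PDH enzyme at 0.006 mU/µL final / Doses: one dose, 10 µM / Schedule: enzyme reaction for 1 h at room temperature / Detection: absorbance, mix-and-read, after quench with 50 mM EDTA final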
On the technique in general: A counterscreen serves to expose hits that act by an unwanted route or on another target.

As a reminder, the inhibition is the drop in the measured response relative to a control, in per cent. Take `O=C(CN1C(=O)C2C3C=CC(C3)C2C1=O)NCCc1ccccc1Cl` (centres undefined): the inhibition was -2.31%. On to `COc1cccc(/C=N/Nc2ncc(C(F)(F)F)cc2Cl)c1O`, for which the inhibition is -9.42%. As for `CC1(C)CC(=O)C=C(NCCCNC2CCCCC2)C1`, the figure is 2.59%. As for `COC(=O)C1CCN(CC(N)=O)CC1`, the figure is -9.01%.
